Experimental data collected from several papers.
Lines come from different studies, so protocols differ.

| Compound | target or system | test | system | conditions | endpoint | result |
| --- | --- | --- | --- | --- | --- | --- |
| O=c1c2ccccc2[se]n1-c1ccccc1 | HEK293 | cell growth or viability, MTT |  | 250 µM, 72 h | inhibition | 64% |
| Cc1ccc2c(CNCC3(N4CCCC4)COC3)c[nH]c2c1 | GBM6 | cell growth or viability |  | 30 µM, 48 h | viability | 60.6% |
| CO[C@H]1/C=C/O[C@@]2(C)Oc3c(C)c(O)c4c(O)c(c(/C=N/N5CCN(C)CC5)c(O)c4c3C2=O)NC(=O)/C(C)=C\C=C\[C@H](C)[C@H](O)[C@@H](C)[C@@H](O)[C@@H](C)[C@H](OC(C)=O)[C@@H]1C | Mycobacterium avium | microbial growth |  | 6 days | MIC | < 0.78 µM |
| [H]/N=C(/N)N[C@H]1[C@H](O)[C@@H](O)[C@H](O[C@@H]2O[C@@H](C)[C@](O)(C=O)[C@H]2O[C@@H]2O[C@@H](CO)[C@H](O)[C@@H](O)[C@@H]2NC)[C@@H](N/C(N)=N\[H])[C@@H]1O | Mycobacterium avium | microbial growth | ATCC25291 |  | MIC | 12.5 µg/mL |
| Cc1cccc2c(CNCC3(N4CCCC4)COC3)c[nH]c12 | GBM6 | cell growth or viability |  | 30 µM, 48 h | viability | 60.4% |
| CNCCN(C)C(=O)Oc1c(Br)c(C)nc(C)c1-c1ccc(Oc2ccc(OC(F)(F)F)cc2)cc1 | HEK293 | cell growth or viability |  |  | IC50 | > 10 µM |
| c1ccc(-c2ccc(C(c3ccccc3)n3ccnc3)cc2)cc1 (stereo not shown) | Vesicular stomatitis virus | viral entry, inhibitor | Vero C1008 | pseudovirus | IC50 | 30 to 40 µM |
| Cc1nc(C)c(-c2ccc(Oc3ccc(OC(F)(F)F)cc3)cc2)c(OC(=O)N(CCNC(C)C)C(C)C)c1Br | HEK293 | cell growth or viability |  |  | IC50 | > 10 µM |
| COc1nc2ccc(Br)cc2cc1[C@@H](c1ccccc1)[C@@](O)(CCN(C)C)c1cccc2ccccc12 | Mycolicibacterium phlei | microbial growth |  |  | MIC | 0.05 µg/mL |
| O=C(NC1CCC(CN2CCC(c3c[nH]c4ccccc34)CC2)CC1)c1cn(Cc2ccccc2)c2ccccc12 (stereo not shown) | HEK293 | cell growth or viability |  |  | IC50 | > 10 µM |
| COC(=O)C1=C(C)NC(C)=C(C(=O)OCCN(C)Cc2ccccc2)C1c1cccc([N+](=O)[O-])c1 (stereo not shown) | Vesicular stomatitis virus | viral entry, inhibitor | Vero C1008 | pseudovirus | IC50 | 25 to 70 µM |
| CNCCCN(C)C(=O)Oc1c(Br)c(C)nc(C)c1-c1ccc(Oc2ccc(OC(F)(F)F)cc2)cc1 | HEK293 | cell growth or viability |  |  | IC50 | > 10 µM |
| N.N.[Cl][Pt][Cl] | SK-MEL-28 | cell growth or viability, resazurin |  | dark | EC50 | 2.8 µM |
